Laboratory results as given in ChEMBL document CHEMBL1128325, “Microsphere formation in a series of derivatized alpha-amino acids: properties, molecular modeling, and oral delivery of salmon calcitonin” (J Med Chem, 1995).

Experiment: Partition coefficient (logP)
Type: physicochemical
Settings: octanol/water
In short: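 Computed rather than measured: derived from the reported experimental log P values of the parent amino acids by adding fragment constants for the N-substituent.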

logP	SMILES
-0.7	CC(=O)NC(Cc1ccccc1)C(=O)O (stereo unspecified) [AFALANINE]

Same assay, conditions: octanol/water; read-out: logP

SMILES	logP
O=C(O)CCC(NC(=O)c1ccccc1)C(=O)O (stereo unspecified)	-2.29
NCCCCC(NC(=O)c1ccccc1)C(=O)O (stereo unspecified)	-2.02
O=C(O)C(Cc1ccccc1)NS(=O)(=O)c1ccccc1 (stereo unspecified)	-1.41
NCCCCC(NS(=O)(=O)c1ccccc1)C(=O)O (stereo unspecified)	-2.8
O=C(NC(Cc1ccccc1)C(=O)O)C1CCCC1 (stereo unspecified)	-0.77
O=C(NC(Cc1ccccc1)C(=O)O)OCc1ccccc1 (stereo unspecified)	-1.11
CC(=O)NC(Cc1ccccc1)C(N)=O (stereo unspecified)	-1.76
NCCCC(NC(=O)c1ccccc1)C(=O)O (stereo unspecified)	-2.09
O=C(CC(=O)c1ccccc1)NC(Cc1ccccc1)C(=O)O (stereo unspecified)	-1.34
O=C(O)CC(NC(=O)c1ccccc1)C(=O)O (stereo unspecified)	-2.79
COC(=O)C(Cc1ccccc1)NC(=O)c1ccccc1 (stereo unspecified)	-0.13
O=C(NC(Cc1ccccc1)C(=O)O)C1CCCCC1 (stereo unspecified)	-0.27
CC(NC(=O)c1ccccc1)C(=O)O (stereo unspecified)	-2.14
COC(=O)C(Cc1ccccc1)NC(C)=O (stereo unspecified)	-0.2

Further lines, results first:

logP	SMILES
-1.22	O=C(NCCCCC(NC(=O)c1ccccc1)C(=O)O)c1ccccc1 (stereo unspecified)
-1.69	CC(C)CC(NS(=O)(=O)c1ccccc1)C(=O)O (stereo unspecified)
-0.91	CC(C)CC(NC(=O)c1ccccc1)C(=O)O (stereo unspecified)
-0.63	O=C(NC(Cc1ccccc1)C(=O)O)c1ccccc1 (stereo unspecified)
-1.21	O=CNC(Cc1ccccc1)C(=O)O (stereo unspecified)
-1.89	NC(=O)C(Cc1ccccc1)NC(=O)c1ccccc1 (stereo unspecified)
-3.98	O=C(O)C(CO)NS(=O)(=O)c1ccccc1 (stereo unspecified)
-2.68	O=C([O-])CNC(=O)c1ccccc1.[Na+]
-1.29	O=C(NCCCC(NC(=O)c1ccccc1)C(=O)O)c1ccccc1 (stereo unspecified)
-0.93	CNC(Cc1ccccc1)C(=O)O (stereo unspecified)
-0.53	O=C(NC(Cc1ccccc1)C(=O)O)c1ccccc1O (stereo unspecified)
-1.8	CC(C)C(NS(=O)(=O)c1ccccc1)C(=O)O (stereo unspecified)
-2.24	O=C(NC(Cc1ccc(O)cc1)C(=O)O)c1ccccc1 (stereo unspecified)
-0.43	CN(C)C(Cc1ccccc1)C(=O)O (stereo unspecified)
-0.13	O=C(Cc1ccccc1)NC(Cc1ccccc1)C(=O)O (stereo unspecified)
-1.3	CC(C)C(NC(=O)c1ccccc1)C(=O)O (stereo unspecified)
